Measured values published in ChEMBL document CHEMBL1126195, “A new, general synthetic route to multidentate N,S ligands for use in technetium-99m radiopharmaceuticals. Preparation of diamido disulfur, diamino dithiol, and tripodal N3S3 prototypes. Comparative biodistributions of [99mTcvO-DADS]- analogues which contain 5,5,5- and 5,7,5-membered chelate ring …” (J Med Chem, 1992).

Experiments:
Rattus norvegicus [1] = species: Rattus norvegicus; assay: Biodistribution was reported in rat blood after 5 min.; format: ADME, organism-based; details: in vivo
Outline: (§1)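 Female Sprague-Dawley rats (~200 g average, n = 3 per time point) were anesthetized with Metofane. They received 0.2 mL of 99mTc complex (50 µCi) by jugular vein injection. Rats were killed by cervical dislocation at early times or CO2 at later times. Blood (1 mL), brain, heart, a liver sample and one kidney were weighed and gamma-counted (100-150 keV) against standards. Values are average % injected dose/organ.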

Rattus norvegicus [2] = species: Rattus norvegicus; assay: Biodistribution was reported in rat heart after 1 min.; format: ADME, organism-based; details: in vivo; outline: as §1
Rattus norvegicus [3] = species: Rattus norvegicus; assay: Biodistribution was reported in rat kidney after 5 min.; format: ADME, organism-based; details: in vivo; outline: as §1
Rattus norvegicus [4] = species: Rattus norvegicus; assay: Biodistribution was reported in rat kidney after 1 min.; format: ADME, organism-based; details: in vivo; outline: as §1
Rattus norvegicus [5] = species: Rattus norvegicus; assay: Biodistribution was reported in rat heart after 15 min.; format: ADME, organism-based; details: in vivo, 0.25 h; outline: as §1
Rattus norvegicus [6] = species: Rattus norvegicus; assay: Biodistribution was reported in rat heart after 60 min.; format: ADME, organism-based; details: in vivo, 1 h; outline: as §1
Rattus norvegicus [7] = species: Rattus norvegicus; assay: Biodistribution was reported in rat liver after 60 min.; format: ADME, organism-based; details: in vivo, 1 h; outline: as §1
Rattus norvegicus [8] = species: Rattus norvegicus; assay: Biodistribution was reported in rat liver after 1 min.; format: ADME, organism-based; details: in vivo; outline: as §1
Rattus norvegicus [9] = species: Rattus norvegicus; assay: Biodistribution was reported in rat brain after 60 min.; format: ADME, organism-based; details: in vivo, 1 h; outline: as §1
Rattus norvegicus [10] = species: Rattus norvegicus; assay: Biodistribution was reported in rat brain after 15 min.; format: ADME, organism-based; details: in vivo, 0.25 h; outline: as §1
Rattus norvegicus [11] = species: Rattus norvegicus; assay: Biodistribution was reported in rat blood after 15 min.; format: ADME, organism-based; details: in vivo, 0.25 h; outline: as §1
Rattus norvegicus [12] = species: Rattus norvegicus; assay: Biodistribution was reported in rat kidney after 30 min.; format: ADME, organism-based; details: in vivo, 0.5 h; outline: as §1
Rattus norvegicus [13] = species: Rattus norvegicus; assay: Biodistribution was reported in rat blood after 60 min.; format: ADME, organism-based; details: in vivo, 1 h; outline: as §1
Rattus norvegicus [14] = species: Rattus norvegicus; assay: Biodistribution was reported in rat liver after 5 min.; details: in vivo
Rattus norvegicus [15] = species: Rattus norvegicus; assay: Biodistribution was reported in rat brain after 1 min.; format: ADME, organism-based; details: in vivo; outline: as §1
Rattus norvegicus [16] = species: Rattus norvegicus; assay: Biodistribution was reported in rat liver after 30 min.; format: ADME, organism-based; details: in vivo, 0.5 h; outline: as §1
Rattus norvegicus [17] = species: Rattus norvegicus; assay: Biodistribution was reported in rat heart after 30 min.; format: ADME, organism-based; details: in vivo, 0.5 h; outline: as §1
Rattus norvegicus [18] = species: Rattus norvegicus; assay: Biodistribution was reported in rat kidney after 60 min.; format: ADME, organism-based; details: in vivo, 1 h; outline: as §1
Rattus norvegicus [19] = species: Rattus norvegicus; assay: Biodistribution was reported in rat heart after 5 min.; format: ADME, organism-based; details: in vivo; outline: as §1
Rattus norvegicus [20] = species: Rattus norvegicus; assay: Biodistribution was reported in rat brain after 5 min.; format: ADME, organism-based; details: in vivo; outline: as §1
Rattus norvegicus [21] = species: Rattus norvegicus; assay: Biodistribution was reported in rat blood after 1 min.; format: ADME, organism-based; details: in vivo; outline: as §1
Rattus norvegicus [22] = species: Rattus norvegicus; assay: Biodistribution was reported in rat blood after 30 min.; format: ADME, organism-based; details: in vivo, 0.5 h; outline: as §1
Rattus norvegicus [23] = species: Rattus norvegicus; assay: Biodistribution was reported in rat liver after 15 min.; format: ADME, organism-based; details: in vivo, 0.25 h; outline: as §1
Rattus norvegicus [24] = species: Rattus norvegicus; assay: Biodistribution was reported in rat kidney after 15 min.; format: ADME, organism-based; details: in vivo, 0.25 h; outline: as §1
Rattus norvegicus [25] = species: Rattus norvegicus; assay: Biodistribution was reported in rat brain after 30 min.; format: ADME, organism-based; details: in vivo, 0.5 h; outline: as §1

O=C(CSC(=O)c1ccccc1)NCC(c1ccccc1)C(CNC(=O)CSC(=O)c1ccccc1)c1ccccc1 (stereo not given)
Dose/organ (Rattus norvegicus [1]): 5.18% | Dose/organ (Rattus norvegicus [2]): 0.17% | Dose/organ (Rattus norvegicus [3]): 1.6% | Dose/organ (Rattus norvegicus [4]): 2.2% | Dose/organ (Rattus norvegicus [5]): 0.1% | Dose/organ (Rattus norvegicus [6]): 0.03% | Dose/organ (Rattus norvegicus [7]): 47.68% | Dose/organ (Rattus norvegicus [8]): 66.32% | Dose/organ (Rattus norvegicus [9]): 0% | Dose/organ (Rattus norvegicus [10]): 0.01% | Dose/organ (Rattus norvegicus [11]): 3.64% | Dose/organ (Rattus norvegicus [12]): 1% | Dose/organ (Rattus norvegicus [13]): 2.1% | Dose/organ (Rattus norvegicus [14]): 61.6% | Dose/organ (Rattus norvegicus [15]): 0.05% | Dose/organ (Rattus norvegicus [16]): 61.12% | Dose/organ (Rattus norvegicus [17]): 0.04% | Dose/organ (Rattus norvegicus [18]): 0.92% | Dose/organ (Rattus norvegicus [19]): 0.1% | Dose/organ (Rattus norvegicus [20]): 0.01% | Dose/organ (Rattus norvegicus [21]): 24.64% | Dose/organ (Rattus norvegicus [22]): 2.52% | Dose/organ (Rattus norvegicus [23]): 71.36% | Dose/organ (Rattus norvegicus [24]): 1.2% | Dose/organ (Rattus norvegicus [25]): 0.01%

O=C(CSC(=O)c1ccccc1)NCCCCNC(=O)CSC(=O)c1ccccc1
Dose/organ (Rattus norvegicus [1]): 9.52% | Dose/organ (Rattus norvegicus [2]): 0.38% | Dose/organ (Rattus norvegicus [3]): 5.4% | Dose/organ (Rattus norvegicus [4]): 16.5% | Dose/organ (Rattus norvegicus [5]): 0.08% | Dose/organ (Rattus norvegicus [6]): 0.01% | Dose/organ (Rattus norvegicus [7]): 0.56% | Dose/organ (Rattus norvegicus [8]): 17.44% | Dose/organ (Rattus norvegicus [9]): 0% | Dose/organ (Rattus norvegicus [10]): 0.01% | Dose/organ (Rattus norvegicus [11]): 4.62% | Dose/organ (Rattus norvegicus [12]): 1.92% | Dose/organ (Rattus norvegicus [13]): 0.56% | Dose/organ (Rattus norvegicus [14]): 6.96% | Dose/organ (Rattus norvegicus [15]): 0.06% | Dose/organ (Rattus norvegicus [16]): 0.88% | Dose/organ (Rattus norvegicus [17]): 0.02% | Dose/organ (Rattus norvegicus [18]): 1.14% | Dose/organ (Rattus norvegicus [19]): 0.18% | Dose/organ (Rattus norvegicus [20]): 0.03% | Dose/organ (Rattus norvegicus [21]): 31.08% | Dose/organ (Rattus norvegicus [22]): 0.98% | Dose/organ (Rattus norvegicus [23]): 3.84% | Dose/organ (Rattus norvegicus [24]): 5.04% | Dose/organ (Rattus norvegicus [25]): 0%
